One block for each compound: values may come before it. Active and inactive are the calls of the source. The rule behind the calls is not given here.
Experiments:
clinical = conditions: human, in vivo
in vivo = conditions: rat
Rattus norvegicus [1] = assay: Anti-inflammatory activity in Wistar rat model of Freund's complete adjuvant-induced rheumatoid arthritis model assessed as reduction in paw swelling at 10 mg/kg, po dosed every day from day 16 after initial inflammation and measured after 10 days; assay type: functional, organism-based
Summary of the method: (§1)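 Wistar rats with Freund's complete adjuvant-induced arthritis, 30 randomized into 5 groups; oral daily dosing from day 16 after initial inflammation, reference 1 mg/kg, test 10, 20, 40 mg/kg; paw swelling degree tracked over days; P < .05 vs model group.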

Mus musculus [2] = assay: Toxicity in Kunming white mouse assessed as survival at 200 mg/kg, po dosed everyday for 5 weeks; assay type: organism-based; conditions: in vivo, 840 h
Summary of the method: (§2)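 Mice were dosed orally once daily at 200 mg/kg for 5 weeks alongside an untreated control group. Survival and body weight were recorded over the dosing period and compared with controls.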

Rattus norvegicus [3] = assay: Toxicity in Wistar rat model of Freund's complete adjuvant-induced rheumatoid arthritis model assessed as increase in body weight at 20 mg/kg, po dosed every day from day 16 after initial inflammation (reference value: 84.6 g); assay type: organism-based; conditions: in vivo
Rattus norvegicus [4] = assay: Anti-inflammatory activity in Wistar rat model of Freund's complete adjuvant-induced rheumatoid arthritis model assessed as reduction in paw swelling at 10 to 20 mg/kg, po dosed every day from day 16 after initial inflammation and measured after 10 days; assay type: functional, organism-based
Summary of the method: as §1

Danio rerio [5] = species on record: Danio rerio; assay: Anti-inflammatory activity in EGFP transgenic Zebrafish model of neutrophil inflammation assessed as reduction in number of neutrophil migration at 0.5 ug/ml incubated for 3 hrs by stereofluorescence microscopy; assay type: functional, organism-based
Summary of the method: (§3)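 72 h post-fertilization EGFP transgenic zebrafish, 24 larvae split into 4 groups (vehicle control, reference, two test articles); compound added to culture wells for 3 h; migrating neutrophils counted; P vs control by statistical comparison.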

Rattus norvegicus [6] = assay: Anti-inflammatory activity in Wistar rat model of Freund's complete adjuvant-induced rheumatoid arthritis model assessed as reduction in paw swelling at 10 to 40 mg/kg, po dosed every day from day 16 after initial inflammation; assay type: functional, organism-based
Summary of the method: as §1

[7] = Half life in mouse plasma by HPLC method; assay type: ADME, cell-free
[8] = Stability in mouse plasma assessed as time duration for complete drug degradation by HPLC method; assay type: ADME, cell-free
Rattus norvegicus [9] = assay: Toxicity in Wistar rat model of Freund's complete adjuvant-induced rheumatoid arthritis model assessed as increase in body weight at 10 mg/kg, po dosed every day from day 16 after initial inflammation (reference value: 84.6 g); assay type: organism-based; conditions: in vivo
[10] = Prodrug conversion in mouse plasma assessed as formation of 5-(4-isothiocyanatobutylthio)-1-phenyl-1H-tetrazole measured after 24 hrs by HPLC method; assay type: ADME, cell-free
[11] = Stability in HEPES buffer at pH 4.4 measured within 24 hrs by HPLC method; assay type: physicochemical; conditions: pH 4.4, 24 h
Summary of the method: (§4)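 Prodrug incubated in HEPES buffer at pH 4.4 or pH 7.4; concentrations of prodrug and released isothiocyanate followed over time (up to 24 h and beyond) to build concentration–time curves.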

[12] = Prodrug conversion in mouse plasma assessed as Tmax for formation of 5-(4-isothiocyanatobutylthio)-1-phenyl-1H-tetrazole measured after 24 hrs by HPLC method; assay type: ADME, cell-free
Rattus norvegicus [13] = assay: Toxicity in Wistar rat model of Freund's complete adjuvant-induced rheumatoid arthritis model assessed as increase in body weight at 40 mg/kg, po dosed every day from day 16 after initial inflammation (reference value: 84.6 g); assay type: organism-based; conditions: in vivo
Rattus norvegicus [14] = assay: Anti-inflammatory activity in Sprague-Dawley rat model of carrageenan-induced paw edema assessed as reduction in hind paw volume at 10 to 50 mg/kg, po dosed for 2 times at 6 hrs after carrageenan injection measured after 8 to 10 hrs; assay type: functional, organism-based; conditions: in the assay text read “at 2 and 6 hrs” for “at 6 hrs”
Summary of the method: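 Sprague-Dawley rats, 30 randomized into 5 groups (6 per group); oral dosing twice, at 2 h and 6 h after finishing carrageenan injection into paw; reference 5 mg/kg, test 10, 20, 50 mg/kg; swelling followed over time (to 10 h); significance vs model group.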

Danio rerio [15] = species on record: Danio rerio; assay: Potency index, ratio of dexamethasone to test compound anti-inflammatory activity in EGFP transgenic Zebrafish model of neutrophil inflammation assessed as reduction in number of neutrophil migration incubated for 3 hrs by stereofluorescence microscopy; assay type: functional
Mus musculus [16] = assay: Toxicity in Kunming white mouse assessed as effect on body weight at 200 mg/kg, po dosed everyday for 5 weeks measured from day 30 onwards; assay type: organism-based; conditions: in vivo, 840 h
Summary of the method: as §2

Rattus norvegicus [17] = assay: Anti-inflammatory activity in Wistar rat model of Freund's complete adjuvant-induced rheumatoid arthritis model assessed as reduction in paw swelling at 1 mg/kg, po dosed every day from day 16 after initial inflammation; assay type: functional, organism-based
Summary of the method: as §1

Rattus norvegicus [18] = assay: Anti-inflammatory activity in Wistar rat model of Freund's complete adjuvant-induced rheumatoid arthritis model assessed as reduction in paw swelling at 1 mg/kg, po dosed every day from day 16 after initial inflammation and measured after 10 days; assay type: functional, organism-based
Summary of the method: as §1

Danio rerio [19] = species on record: Danio rerio; assay: Anti-inflammatory activity in EGFP transgenic Zebrafish model of neutrophil inflammation assessed as reduction in number of neutrophil migration at 5 ug/ml incubated for 3 hrs by stereofluorescence microscopy; assay type: functional, organism-based
Summary of the method: as §3

[20] = Prodrug conversion in mouse plasma assessed as Tmax for formation of 1-isothiocyanato-4-(methylsulfinyl)butane measured after 24 hrs by HPLC method; assay type: ADME, cell-free
[21] = Prodrug conversion in mouse plasma assessed as formation of 1-isothiocyanato-4-(methylsulfinyl)butane measured after 24 hrs by HPLC method; assay type: ADME, cell-free
Danio rerio [22] = species on record: Danio rerio; assay: Anti-inflammatory activity in EGFP transgenic Zebrafish model of neutrophil inflammation assessed as reduction in number of neutrophil migration at 30 ug/ml incubated for 3 hrs by stereofluorescence microscopy; assay type: functional, organism-based
Summary of the method: as §3

[23] = Drug level in HEPES buffer at pH 7.4 treated with 2-(2-(2-(dimethylamino)ethoxy)ethoxy)ethyl 4-(1-phenyl-1H-tetrazol-5-ylthio)butylcarbamodithioate assessed as active compound formation measured at 2 hrs by HPLC method; assay type: physicochemical; conditions: pH 7.4, 2 h
Summary of the method: as §4

[24] = Drug level in mouse plasma treated with 2-(2-(2-(dimethylamino)ethoxy)ethoxy)ethyl 4-(1-phenyl-1H-tetrazol-5-ylthio)butylcarbamodithioate assessed as active compound formation measured after 24 hrs by HPLC method; assay type: ADME, cell-free
[25] = Drug level in HEPES buffer at pH 7.4 treated with 2-(2-(2-(dimethylamino)ethoxy)ethoxy)ethyl 4-(1-phenyl-1H-tetrazol-5-ylthio)butylcarbamodithioate assessed as active compound formation measured during 2 to 30 hrs by HPLC method; assay type: physicochemical
Summary of the method: as §4

SMILES: C[S+]([O-])CCCCN=C=S (stereo not given) [SULFORAPHANE]
- half-life (clinical): 1.77 h
- half-life (in vivo): 2.2 h

SMILES: CN(C)CCOCCOCCSC(=S)NCCCCSc1nnnn1-c1ccccc1
- Activity (Rattus norvegicus [1]): Active
- Activity (Mus musculus [2]): Non-Toxic
- Activity (Rattus norvegicus [3]): 70.8 g
- Activity (Rattus norvegicus [4]): Active
- Activity (Danio rerio [5]): Active
- Activity (Rattus norvegicus [6]): Active
- half-life [7]: 6 h
- Time [8]: 10 h
- Activity (Rattus norvegicus [9]): 80.8 g
- Drug metabolism [10]: Metabolite_Detected
- Stability [11]: Stable
- Tmax [12]: 2 h
- Activity (Rattus norvegicus [13]): 58.2 g
- Activity (Rattus norvegicus [14]): Active
- Ratio (Danio rerio [15]): 300
- Activity (Mus musculus [16]): Non-Toxic

SMILES: CN(Cc1cnc2nc(N)nc(N)c2n1)c1ccc(C(=O)N[C@@H](CCC(=O)O)C(=O)O)cc1
- Activity (Rattus norvegicus [17]): Active
- Activity (Rattus norvegicus [18]): Active

- Tmax [20]: 2 h
- half-life [7]: 6 h
- Time [8]: 24 h
- Stability [11]: Stable
- Drug metabolism [21]: Metabolite_Detected
SMILES: CN(C)CCOCCOCCSC(=S)NCCCC[S+](C)[O-] (stereo not given)
- Activity (Danio rerio [19]): Active

SMILES: C[C@@H]1C[C@H]2[C@@H]3CCC4=CC(=O)C=C[C@]4(C)[C@@]3(F)[C@@H](O)C[C@]2(C)[C@@]1(O)C(=O)CO
- Activity (Danio rerio [22]): Active

- Drug uptake [23]: Active
- Drug uptake [24]: Active
- Drug uptake [25]: Active
SMILES: S=C=NCCCCSc1nnnn1-c1ccccc1

Source: ChEMBL document CHEMBL4184239, “Therapeutic effects of isothiocyanate prodrugs on rheumatoid arthritis” (Bioorg Med Chem Lett, 2018)
